# mABHD4 FP: ABHD4 inhibitors, primary screen, biochemical, fluorescence polarization, mouse; purified mABHD4, FP-Rh probe fluorescence polarization; AID 720543, 2013; actives 0.54% (n = 370,000); (Lyso)-N-acylphosphatidylethanolamine lipase (Mus musculus), Q8VD66; inhibition, % at 8.92 µM;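 active = inhibition exceeding the mean over every tested compound plus 3 SD, cut at about 30% in these data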;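 also: 0% = plate median of compound wells and 100% = S159A mutant with DMSO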
#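 Assay system: wild-type mouse ABHD4 protein; compound: single nominal dose of 8.92 µM, 0.89% DMSO final; schedule: 45 min + 60 min at 25 °C; measured by: FP readout, ex 525 nm / em 598 nm; evaluation: % inhibition of FP-Rh probe binding versus controls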
# SIAE primary: human SIAE inhibitors, primary screen, biochemical, fluorescence polarization, FP-Rh probe, 1536-well HTS. Sialate O-acetylesterase (Homo sapiens), Q9HAT2. SIAE FP-Rh probe binding. inhibition, % at 9.66 µM. actives 0.69% (n = 370,000);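 active = inhibition above a cutoff: mean of compounds within the control limits plus 3 SD of those, cut at about 17% in these data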;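 also: 0% = plate median of compound wells and 100% = probe without SIAE protein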
# PRMT1 FP inh: PRMT1 methyltransferase inhibitors, primary screen, biochemical, fluorescence polarization | Protein arginine N-methyltransferase 1 (Homo sapiens), Q99873 | recombinant PRMT1, activity-based probe fluorescence polarization | inhibition, % at 2.79 µM | actives 1.3% (n = 370,000);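 active = inhibition above about 21% made by adding two undisclosed values, limit read from the data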
# TCR-CD3 inh: inhibitors of human TCR-CD3 interaction, primary screen, biochemical, fluorescence, TAMRA-labeled TCR probe; T-cell receptor (TCR); inhibition, % at 9.4 µM; actives 0.37% (n = 360,000); in the data active = inhibition above about 19%;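 also: recombinant mutant TCR 2C K166C tagged with TAMRA read by polarization; 0% = receptor in buffer alone and 100% = receptor with positive control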
# rCAG binder: binders of r(CAG) RNA repeats, primary screen, biochemical, fluorescence. r(CAG) RNA repeat, TO-PRO-1 dye displacement fluorescence. inhibition, % at 3 µM. actives 1.3% (n = 370,000);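 active = inhibition above the plate cutoff, the mean of all test compounds on that plate plus 3 SD, cut at about 35% in these data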;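 also: 0% = DMSO alone and 100% = 100 µM mitoxantrone as full dye displacement; higher means more dye released from RNA so lower well fluorescence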
# HTRA1 inhibitor: HTRA1 serine protease inhibitors, primary screen, biochemical, fluorescence polarization, HTS; recombinant HTRA1, FP-rhodamine activity-based probe; actives 0.5% (n = 340,000); inhibition, % at 5.96 µM; in the data active = inhibition above about 36%;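 also: 0% = enzyme with DMSO and 100% = wells lacking enzyme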
# Target sequence (Q92743 whole entry, looked up): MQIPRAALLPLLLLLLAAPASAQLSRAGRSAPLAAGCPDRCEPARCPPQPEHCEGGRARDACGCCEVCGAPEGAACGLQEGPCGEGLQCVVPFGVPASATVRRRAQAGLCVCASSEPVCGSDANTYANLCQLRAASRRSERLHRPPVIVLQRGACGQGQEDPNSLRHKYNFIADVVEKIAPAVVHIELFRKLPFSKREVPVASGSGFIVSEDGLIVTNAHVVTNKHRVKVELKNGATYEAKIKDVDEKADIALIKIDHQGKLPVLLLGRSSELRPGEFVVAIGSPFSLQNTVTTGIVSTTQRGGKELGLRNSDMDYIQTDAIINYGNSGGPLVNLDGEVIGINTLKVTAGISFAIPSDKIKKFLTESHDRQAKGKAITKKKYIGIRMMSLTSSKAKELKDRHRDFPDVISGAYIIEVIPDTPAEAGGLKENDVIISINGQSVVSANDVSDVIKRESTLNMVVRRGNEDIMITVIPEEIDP
# HTRA1 inh conf: HTRA1 protease inhibitors, retest, confirmation, biochemical, fluorescence polarization; shares compounds with HTRA1 inhibitor; recombinant HTRA1, FP-rhodamine activity-based probe; inhibition, % at 5.96 µM; actives 66% (n = 1,600); AID 540248, 2011;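 active = mean inhibition over three repeats above a set limit taken from the earlier primary screen, cut at about 37% in these data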;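 also: 0% = HTRA1 with DMSO and 100% = wells lacking HTRA1; inhibitors block probe binding so polarization drops and inhibition rises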
# Numbers without * were called inactive; · = no result shown. Sampled rows, rich in hits. Any-hit rate of the full collection: about 3.5%.
SMILES,mABHD4 FP,SIAE primary,PRMT1 FP inh,TCR-CD3 inh,rCAG binder,HTRA1 inhibitor,HTRA1 inh conf
C=CC#CC[N+]1(CC#Cc2ccccc2)CCOCC1,6,8,-7,11,20,57*,65*
COc1ccc2cc(CO)n(C)c2c1,2,11,0,7,6,42*,23
CC[C@H](C)/C=C/C1=CC2=C(Cl)C(=O)[C@@]3(C)OC(=O)C(C(=O)[C@H](C)[C@@H](C)O)=C3C2=CO1,·,·,·,·,·,54*,68*
N#Cc1c(N)[nH]c2ccc(Sc3ccccc3)cc12,13,9,-3,5,11,41*,33
Cc1cc(C)nc(SCC(=O)Nc2ccnc3ccccc23)n1,7,3,1,5,-1,-5,·
O=C(O)c1ccc(COc2ccc3ccccc3c2/C=C2/NC(=O)N(Cc3ccc(F)cc3)C2=O)cc1,-17,-23,-3,1,25,-64,·
Cc1cccc(NC(=O)/C(C#N)=C\c2cn(CC(=O)O)c3ccccc23)c1,-3,-2,3,-6,2,-4,·
CC(=O)c1cc(-c2ccccc2-c2ccccc2)c(=O)n2c1CCC2,8,1,3,·,1,·,·
CCOC(=O)C1=NN(C(=O)c2ccc(C)cc2)C(O)(c2ccc(Cl)cc2)C1 (stereo not drawn),10,1,0,-5,5,60*,72*
COC(=O)[C@]12C[C@H](CC(=O)N3CCOCC3)C(=O)N(Cc3ccco3)C1=C[C@H](COCc1ccccc1)O[C@@H]2C,3,-2,0,·,3,·,·
COc1ccc(-c2c[n+]3c4n2CCCCC4=C(c2ccc(Br)cc2)C3)cc1,2,0,1,-9,16,52*,21
CC(C)CNC(=O)C1CSCCS(=O)(=O)N1Cc1ccc(F)cc1 (stereo not drawn),-2,-2,-10,·,-2,·,·
COc1ccc2[nH]c(C(=O)O)c(CCN3C(=O)c4ccc(C(=O)O)cc4C3=O)c2c1,1,-1,-2,-3,1,12,·
CC(C)C(=O)NC(c1ccccc1)c1cc([N+](=O)[O-])c2cccnc2c1O (stereo not drawn),15,5,-1,-5,15,39*,46*
O=C(CSc1nnc(-c2ccccn2)n1Cc1ccco1)Nc1ccc(Oc2ccccc2)cc1,-13,-11,-7,·,5,·,·
Cc1ccc(/C=C/C(=O)c2ccccc(=O)c2O)c(C)c1,28,14,17,5,33,53*,45*
COC(=O)C1=C(C)NC(=O)/C1=C\c1cc(C)n(-c2cc(C)cc(C)c2)c1C,16,3,7,-6,16,53*,35
CCN(CC)c1ccc(C=Nc2ccc(N(C)C)cc2)c(O)c1,26,3,25*,2,12,38*,-15
Cc1c(N=C2C=CC(=O)c3ccccc32)c(=O)n(-c2ccccc2)n1C,10,7,7,2,4,37*,33
Nc1cc([N+](=O)[O-])cc2oc(-c3ccccc3)cc12,23,3,8,-27,23,45*,38*
Oc1c(CNc2ccccc2)cc(COCc2ccccc2)c2cccnc12,8,19*,-3,-4,8,49*,15
O=C(O)c1ccccc1-c1nc(-c2ccccc2)c(-c2ccccc2)[nH]1,-2,1,-1,1,2,-4,·
COC(=O)[C@H]1C[C@@]2(C)c3ccccc3N(S(=O)(=O)c3ccccc3)[C@H]2N1C(=O)CNC1CCCCC1,2,3,2,·,2,·,·
COCC(C)n1c(C)cc(C(=O)CSc2ncccn2)c1C (stereo not drawn),4,7,-2,5,-2,0,·
